SIRT5 block – blocks human SIRT5 desuccinylation of peptide; 330,000 compounds, 1.1% hits; Q9NXA8; AID 652115; inhibition, % at 15 µM; Purified SirT5, succinyl-peptide AMC, trypsin-coupled fluorescence; in the data active means inhibition above about 15%
ERp5 inh – blocks human ERp5 reductase activity on insulin | Q15084 | AID 651711 | 350,000 compounds, 0.05% hits | ERp5 insulin aggregation, absorbance 650 nm, 90 min | inhibition, % at 9.99 µM;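 active means mean replicate inhibition above about 25%, with every replicate also reaching it, limit read from the data, passing the limit was not always enough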
Target sequence (Q15084 whole entry, looked up): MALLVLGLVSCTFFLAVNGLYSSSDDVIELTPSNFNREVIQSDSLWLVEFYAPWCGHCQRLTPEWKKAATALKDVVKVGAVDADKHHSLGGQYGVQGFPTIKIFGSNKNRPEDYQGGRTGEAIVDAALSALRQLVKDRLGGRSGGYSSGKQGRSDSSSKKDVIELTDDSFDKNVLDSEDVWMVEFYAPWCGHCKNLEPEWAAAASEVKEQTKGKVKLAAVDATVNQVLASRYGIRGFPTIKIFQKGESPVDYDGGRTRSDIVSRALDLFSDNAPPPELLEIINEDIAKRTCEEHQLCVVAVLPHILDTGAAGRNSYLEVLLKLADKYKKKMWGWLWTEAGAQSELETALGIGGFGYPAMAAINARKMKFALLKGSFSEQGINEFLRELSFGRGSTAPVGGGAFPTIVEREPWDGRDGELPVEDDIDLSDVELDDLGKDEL
S100A4 MyoIIA – S100A4-myosin IIA interaction inhibition | S100A4/TAMRA-MyoIIA peptide fluorescence polarization | inhibition, % at 10.7 µM | 360,000 compounds, 0.14% hits;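 active means mean inhibition of at least 70% across replicates, with every replicate also reaching that level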
Target sequence (P26447 whole entry, looked up): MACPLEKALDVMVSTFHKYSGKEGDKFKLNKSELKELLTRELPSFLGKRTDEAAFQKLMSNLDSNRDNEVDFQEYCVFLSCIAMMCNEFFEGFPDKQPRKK
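Test system – S100A4 monomer (human) · Compound – single-point compound testing · Schedule – 5 min incubation before reading · Probe or stimulus – TAMRA-labelled myosin IIA heavy-chain peptide probe, 5 nM · Benchmarks – neutral control DMSO, positive control TFP · Medium – Calcium-containing HEPES buffer, pH 7.2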
GSIS activator – primary screen for activators of insulin secretion dependent on glucose, INS-1E cells, GLuc reporter luminescence; INS-1E GLuc reporter insulin secretion, 2-3 h; activation, % at 16.6 µM; 370,000 compounds, 0.61% hits;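 active means lowest replicate activation of at least 40%, so every replicate reaches that level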;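 further: 0% = median of neutral control wells and 100% = median of IBMX positive control wells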
PDI turbidity – blocks human protein disulfide isomerase activity. PDI insulin aggregation turbidity, A650, 90 min. inhibition, % at 10 µM. 350,000 compounds, 0.052% hits;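 active means mean inhibition across replicates of 30% or more, whatever share of single replicates reach that level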
The depositor's hits bear a star. Compounds with a hit are over-represented: about 1.5% of the library has one in this group of screens.

Screening Cc1ccc(-c2ccc([C@@H]3[C@@H](CO)N4CCCCN(C(=O)Nc5cccc(F)c5)C[C@@H]34)cc2)cc1 returned SIRT5 block 18*, ERp5 inh 7, S100A4 MyoIIA -11 and GSIS activator -13.
Screening COc1ccc(NC(=O)Nc2ccc3c(c2)C(=O)N([C@H](C)CO)C[C@H](C)[C@@H](CN(C)Cc2ccc(C(F)(F)F)cc2)O3)cc1 returned SIRT5 block 19*, ERp5 inh -3, S100A4 MyoIIA -1 and GSIS activator 3.
Screening Cc1noc(C)c1S(=O)(=O)N(C)C[C@H]1Oc2ccc(NS(=O)(=O)c3cccs3)cc2CC(=O)N([C@H](C)CO)C[C@@H]1C returned SIRT5 block 5, ERp5 inh 5, S100A4 MyoIIA 9 and GSIS activator 7.
For CNC[C@H]1Oc2cc(C#CCN(C)C)ccc2S(=O)(=O)N([C@@H](C)CO)C[C@@H]1C the results were SIRT5 block -2, ERp5 inh 0, S100A4 MyoIIA 5 and GSIS activator 13.
For c1ccc(CCc2nc(-c3ccc(-n4cccc4)cc3)no2)cc1 the results were SIRT5 block 18*, ERp5 inh 7, S100A4 MyoIIA 1, GSIS activator 4 and PDI turbidity -6.
Screening O=S(=O)(c1ccc(F)cc1)N1CCCCN2[C@@H](CO)[C@@H](c3ccc(C#CC4CCCC4)cc3)[C@@H]2C1 returned SIRT5 block 23*, ERp5 inh 5 and S100A4 MyoIIA -5.
Screening CO[C@@H]1CN(C)C(=O)c2cc(NC(=O)C3CC3)ccc2OC[C@@H](C)N(C(C)=O)C[C@@H]1C returned SIRT5 block -8, ERp5 inh 5, S100A4 MyoIIA -7 and GSIS activator 7.
For Cc1nc2ccc(NC(=O)c3ccccc3)cc2s1 the results were SIRT5 block -2, ERp5 inh -2, S100A4 MyoIIA 0, GSIS activator -14 and PDI turbidity -6.
COCC(=O)N1C[C@H]2[C@@H](c3ccccc31)[C@@H](CO)N2C(=O)Nc1ccccc1F was read as SIRT5 block 9, ERp5 inh 0, S100A4 MyoIIA 102* and GSIS activator 2.
For COc1ccc(C#Cc2ccc([C@@H]3[C@H](CO)N4CCCCN(S(=O)(=O)c5cn(C)cn5)C[C@@H]34)cc2)cc1 the results were SIRT5 block 1, ERp5 inh -1, S100A4 MyoIIA -3 and GSIS activator -27.
`CC(=O)NCCn1c(C)cc2ccccc21` gave SIRT5 block 2, ERp5 inh -3 and S100A4 MyoIIA 24.
For C[C@@H]1CN([C@@H](C)CO)C(=O)c2cccc(NC(=O)c3ccc(-c4nccs4)cc3)c2O[C@@H]1CN(C)Cc1ccccc1 the results were SIRT5 block 15*, ERp5 inh -1, S100A4 MyoIIA 4 and GSIS activator -9.
O=C(C[C@H]1CC[C@@H](NC(=O)c2cccc(F)c2)[C@H](CO)O1)NCc1ccc(Oc2ccccc2)cc1 was read as SIRT5 block -2, ERp5 inh 2, S100A4 MyoIIA -2 and GSIS activator 3.
CCN(C[C@H]1[C@H](c2ccccc2)[C@@H](CO)N1S(C)(=O)=O)C(=O)C1CCCC1 was read as ERp5 inh 2, S100A4 MyoIIA -2 and GSIS activator 6.
For O=c1cc(-c2ccccc2F)nc(-c2ccccc2F)o1 the results were SIRT5 block -6, ERp5 inh 0, S100A4 MyoIIA -4, GSIS activator 12 and PDI turbidity 11.
Screening CN(C)C(=O)[C@H]1[C@H](CO)[C@H]2Cn3c(ccc(/C=C/c4ccccc4)c3=O)[C@H]2N1C(=O)c1cccnc1 returned SIRT5 block -56, ERp5 inh 6, S100A4 MyoIIA -7 and GSIS activator -2.
For CCCC#Cc1ccc2c(c1)O[C@@H](CN(C)S(=O)(=O)c1cccc(F)c1)[C@@H](C)CN([C@H](C)CO)S2(=O)=O the results were SIRT5 block 1, ERp5 inh -1, S100A4 MyoIIA -1 and GSIS activator -9.
COCCOC(=O)N1C(=O)[C@@]2(c3cc(C#CCC(C(=O)OC)C(=O)OC)ccc31)[C@H](c1ccccc1OCCO)N1[C@H](c3ccccc3)[C@H](c3ccccc3)OC(=O)[C@H]1[C@@H]2C(=O)NC[C@H](O)c1ccccc1 was read as SIRT5 block 16*, ERp5 inh 0 and S100A4 MyoIIA 0.
`COc1ccc(S(=O)(=O)N(C)C[C@@H]2Oc3ccc(NC(=O)C4CCCCC4)cc3CC(=O)N([C@@H](C)CO)C[C@H]2C)cc1` gave SIRT5 block 2, ERp5 inh 0, S100A4 MyoIIA 0 and GSIS activator -28.
`CCCCc1nc(N)c(C#N)c(-c2ccco2)c1CCC` gave SIRT5 block -3, ERp5 inh 0, S100A4 MyoIIA 2, GSIS activator 62* and PDI turbidity -5.
Screening CC[n+]1c(/C=C/c2c[nH]c3ccccc23)ccc2cc(C)ccc21 returned SIRT5 block 12, ERp5 inh 7, S100A4 MyoIIA 129* and GSIS activator -79.
O=C(CSCc1nc2c(nnn2Cc2ccc(F)cc2)c(=O)[nH]1)Nc1c(Cl)cc(Cl)cc1Cl was read as SIRT5 block 0, ERp5 inh -2, S100A4 MyoIIA -1 and PDI turbidity 1.
For CNC[C@H]1Oc2c(NC(=O)Nc3ccc(C(F)(F)F)cc3)cccc2C(=O)N([C@@H](C)CO)C[C@H]1C the results were SIRT5 block 8, ERp5 inh 6, S100A4 MyoIIA 93* and GSIS activator -7.
For CCc1c(C)nn(C(=O)/C(C#N)=C\N(C)C)c1C the results were SIRT5 block 16*, ERp5 inh -1, S100A4 MyoIIA -3, GSIS activator 3 and PDI turbidity -9.
`COc1cccc(NC(=O)N2CC(=O)N3[C@H](CO)[C@@H](c4ccc(C#CCC5CCCC5)cc4)[C@H]3C2)c1` gave SIRT5 block 22*, ERp5 inh -2, S100A4 MyoIIA -6 and GSIS activator -11.
For C[C@H](O)C#Cc1ccc2c(c1)O[C@H](CN(C)Cc1ccccn1)[C@@H](C)CN([C@H](C)CO)S2(=O)=O the results were SIRT5 block 2, ERp5 inh 1, S100A4 MyoIIA 6 and GSIS activator 18.
Screening CC1(C)CC2CC(C)(CN2C(=O)c2cc(-c3ccccc3O)on2)C1 (stereo not drawn) returned SIRT5 block 16*, ERp5 inh 8 and S100A4 MyoIIA -4.
Screening Cc1ccc(S(=O)(=O)Nc2ccc3c(c2)C(=O)N([C@H](C)CO)C[C@@H](C)[C@@H](CN(C)C(=O)C2CCCCC2)OCCCC[C@@H](C)O3)cc1 returned SIRT5 block 7, ERp5 inh 2, S100A4 MyoIIA -5 and GSIS activator -22.
Screening O=C(C[C@@H]1CC[C@H]2NC[C@H](O)COC[C@@H]2O1)NCc1ccc2c(c1)OCO2 returned GSIS activator 3.

Compound activity deposited in PubChem BioAssay by Broad Institute.
